Paper PMC7497186 (The Journal of Pharmacy and Pharmacology, 2020)
Where two headings read alike, the source gives them in different places.

Tests used:
[1] = system: nitric oxide (NO) released from SW480 cells; assay: Nitric oxide inhibition, GREISS assay, LPS-induced SW480 cells; assay type: cell-based, human; conditions: for inhibition at 10 µM: SW480, read-out: % inhibition of NO released; for % inhibition of NO released: 10 µM, mean ± SEM, n = 3
Procedure, shortened: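 SW480 cells stimulated with 1 µg/ml S. typhimurium LPS plus IFN-γ for 48 h at 37°C, 5% CO2. Fresh supernatant mixed with an equal volume of sulphanilamide for 10 min at RT in the dark, then NED added for 20 min. Absorbance read at 540 nm; nitrite quantified against a 0–100 NO2 standard curve. Mean ± SEM, n = 3.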

[2] = target: T1, human recombinant 5-LOX (Homo sapiens, UniProt P09917); assay: 5-LOX inhibition, UV-Vis spectrophotometric assay; assay type: biochemical; conditions: for inhibition at 10 µM: read-out: % inhibition of 5-LOX
T1 sequence (P09917 1-674): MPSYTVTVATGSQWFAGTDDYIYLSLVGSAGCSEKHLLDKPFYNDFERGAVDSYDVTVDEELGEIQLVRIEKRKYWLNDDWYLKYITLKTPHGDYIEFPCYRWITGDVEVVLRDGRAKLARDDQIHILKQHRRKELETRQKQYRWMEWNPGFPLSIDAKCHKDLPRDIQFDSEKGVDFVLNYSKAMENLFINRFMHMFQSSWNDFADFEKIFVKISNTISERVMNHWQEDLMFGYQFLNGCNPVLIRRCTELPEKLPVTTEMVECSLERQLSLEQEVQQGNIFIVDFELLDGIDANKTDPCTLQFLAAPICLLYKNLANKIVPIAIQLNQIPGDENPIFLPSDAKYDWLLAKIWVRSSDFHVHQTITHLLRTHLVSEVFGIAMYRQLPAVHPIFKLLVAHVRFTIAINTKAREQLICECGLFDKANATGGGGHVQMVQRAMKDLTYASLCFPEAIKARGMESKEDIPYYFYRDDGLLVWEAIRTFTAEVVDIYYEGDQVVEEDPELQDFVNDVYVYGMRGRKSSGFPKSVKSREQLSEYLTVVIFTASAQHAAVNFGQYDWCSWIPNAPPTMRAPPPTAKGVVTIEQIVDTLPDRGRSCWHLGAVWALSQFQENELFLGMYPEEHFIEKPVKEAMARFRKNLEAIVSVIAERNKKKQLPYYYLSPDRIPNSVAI
Procedure, shortened: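 Human recombinant 5-LOX (0.5 unit/ml final) pre-incubated 5 min at RT in the dark with test compound, CaCl2 (0.4 mm final), L-α-phosphatidylcholine type II-S (24 µg/ml final) and ATP (0.2 mm final). Reaction started with arachidonic acid (50 µm final) in quartz microcuvettes. 5-HpETE conjugated diene formation followed as absorbance increase at 234 nm (ε = 25 000 M−1 cm−1).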

[3] = system: THP-1 macrophages; assay: Cytotoxicity, acid phosphatase assay, THP-1 macrophages; assay type: cell-based, human; conditions: 10, 30 and 50 µM, 24 h
Procedure, shortened: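 THP-1 monocytes seeded at 4 × 10^4 per well, PMA-differentiated for 48 h, then rested for 3 days. Macrophages exposed to test compound for 24 h and washed with PBS. p-Nitrophenyl phosphate substrate (sodium acetate, 0.1% Triton X-100, pH 5.5) added for 1 h at 37°C in the dark. Stopped with NaOH; read at 405 nm. Mean ± SEM, n = 4.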

[4] = system: IL-10−/− colitis mice; conditions: IL-10 -/- murine model of colitis; cited from earlier work
[5] = system: IL-8 from LPS-induced SW480 cells; assay: IL-8 from LPS-induced SW480 cells; assay type: cell-based, human; conditions: for level of IL-8: 10 µM, LPS-induced SW480 cells, CTRL 1 3.324 ± 0.076; for inhibition at 10 µM: Homo sapiens, SW480, read-out: % inhibition of IL-8 over CTRL 1
[6] = system: DSS colitis mice; conditions: cited from earlier work
[7] = system: TNF-α in THP-1 macrophages; assay: Cytokine profiling THP-1 macrophages: TNF-α; assay type: cell-based, human; conditions: for level of TNF-α: CTRL 1 22.305 ± 2.753; for inhibition at 10 µM: Homo sapiens, THP-1, read-out: % inhibition of TNF-α
[8] = system: IL-6 in THP-1 macrophages; assay: Cytokine profiling THP-1 macrophages: IL-6; assay type: cell-based, human; conditions: for level of IL-6: 24 h, CTRL 1 1.666 ± 0.256; for inhibition at 10 µM: Homo sapiens, THP-1, read-out: IL-6 inhibition over CTRL 1
[9] = system: SW480 cells; assay: Cytotoxicity, acid phosphatase assay, SW480 cells; assay type: cell-based, human; conditions: 10, 30 and 50 µM, 24 h
Procedure, shortened: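 SW480 cells seeded at 4 × 10^4 per well 24 h before compound exposure, then exposed to test compound for 24 h. Wells washed with PBS. Acid phosphatase substrate (p-nitrophenyl phosphate in sodium acetate, 0.1% Triton X-100, pH 5.5) added for 1 h at 37°C, 5% CO2, in the dark. Stopped with NaOH; absorbance read at 405 nm. Mean ± SEM, n = 4.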

[10] = system: nitric oxide (NO) released from SW480 cells; conditions: read-out: IC50 NO inhibition, reported value; literature value; cited from earlier work
[11] = system: IL-1β in THP-1 macrophages; assay: Cytokine profiling THP-1 macrophages: IL-1β; assay type: cell-based, human; conditions: 10 µM, LPS-stimulated THP-1 macrophages; CTRL 1 0.329 ± 0.042
[12] = Homo sapiens, SW480, read-out: IC50 NO inhibition
[13] = 10 µM, LPS-stimulated THP-1 macrophages

| IC50 [1, 12] | inhibition at 10 µM [2] | Compound | level of IL-8 [5] | inhibition at 10 µM [5] | level of TNF-α [7, 13] | level of IL-6 [8, 13] | % inhibition of NO released ([1]; LPS-induced SW480 cells) | also measured |
| --- | --- | --- | --- | --- | --- | --- | --- | --- |
| 19.7 ± 7.88 µM | 45.3 ± 5.28% | O=C(O)c1ccc(C[C@@]2(C3=Cc4ccccc4C3)Cc3ccccc3[C@H]2O)cc1 [compound 2, 4-(((1'S,2'S)-1'-hydroxy-1',3'-dihydro-1H,2'H-[2,2'-biinden]-2'-yl)methyl)benzoic acid] | 2.529 ± 0.058 pg/µg ml | 23.9% | 11.613 ± 0.162 pg/µg ml | 0.132 ± 0.038 pg/µg ml | – | inhibition at 10 µM ([1]; Homo sapiens): 56.5 ± 3.09%; cytotoxicity in THP-1 macrophages [3]: no cytotoxicity effects; DAI [4]: reduced; colon cytokine levels of TNFα, IL-6 and IL1b ([6]; DSS colitis mice): reduced; DAI ([6]; acute 5% DSS murine model of colitis): reduced; MPO activity, a measure of inflammatory cell infiltration ([6]; murine model of colitis, model not given): significantly reduced; inhibition at 10 µM [7]: 45.2%; inhibition at 10 µM [8]: 92.1%; cytotoxicity in SW480 cells [9]: no cytotoxicity effects |
| – | – | O=C(O)c1ccc(C[C@@]2(C3=Cc4ccccc4C3)Cc3ccccc3C2=O)cc1 [compound 6, (S)-4-((1'-oxo-1',3'-dihydro-1H,2'H-[2,2'-biinden]-2'-yl)methyl)benzoic acid] | – | – | – | – | inhibited NO production | – |
| – | 39.7 ± 4.95% | O=C(O)c1ccc(CC2(C3=Cc4ccccc4C3)Cc3ccccc3C2)cc1 [compound 7, 4-((1',3'-dihydro-1H,2'H-[2,2'-biinden]-2'-yl)methyl)benzoic acid] | 2.676 ± 0.142 pg/µg ml | 19.5% | – | – | inhibited NO production | cytotoxicity in THP-1 macrophages [3]: no cytotoxicity effects; IL-6 inhibition over CTRL 1 [8, 13]: less potent but statistically significant; cytotoxicity in SW480 cells [9]: no cytotoxicity effects |
| – | – | COc1c(O)cc2oc3cc(O)c(CC=C(C)C)c(O)c3c(=O)c2c1CC=C(C)C [α-mangostin, reference compound] | – | – | – | – | 61.63 ± 7.50% | IC50 ([1]; read-out: IC50 NO inhibition, LPS-induced SW480 cells): 8.87 ± 1.18 µM; IC50 [10]: 12.2 µM |
| – | – | O[C@@H]1c2ccccc2C[C@@]1(Cc1ccccc1)C1=Cc2ccccc2C1 [compound 8, (1S,2S)-2-benzyl-2,3-dihydro-1H,1'H-[2,2'-biinden]-1-ol] | 2.288 ± 0.059 pg/µg ml | 31.2% | 14.193 ± 1.685 pg/µg ml | 0.075 ± 0.019 pg/µg ml | – | inhibition at 10 µM [7]: 33%; inhibition at 10 µM [8]: 95.5% |
| 20.5 ± 2.89 µM | – | O=C1c2ccccc2C[C@@]1(Cc1ccccc1)C1=Cc2ccccc2C1 [compound 9, (S)-2-benzyl-2,3-dihydro-1H,1'H-[2,2'-biinden]-1-one] | – | – | – | – | inhibited NO production | – |
| – | – | Infliximab: positive control; anti-TNF-α therapy for IBD treatment | – | – | 0.002 ± 0 pg/µg ml | 0.924 ± 0.180 pg/µg ml | – | level of IL-1β [11]: 0.329 ± 0.059 pg/µg ml; % inhibition of TNF-α [7, 13]: 99.98% |
| 48.7 µM | – | C[C@]12CCC(=O)C=C1CC[C@@H]1[C@@H]2[C@@H](O)C[C@@]2(C)[C@H]1CC[C@]2(O)C(=O)CO [hydrocortisone, reference compound] | – | – | – | – | – | inhibition at 10 µM ([1]; Homo sapiens): 43.5 ± 12.3% |
| – | – | CC(Cc1ccc(O)c(O)c1)C(C)Cc1ccc(O)c(O)c1 (stereo not drawn) [NDGA, nordihydroguaiaretic acid, reference compound] | – | – | – | – | – | % inhibition of 5-LOX ([2]; screened at 10 µM, mean ± SEM, n = 3): 51.92 ± 1.01% |
| – | 45.2 ± 5.36% | CC(c1cc2ccccc2s1)N(O)C(N)=O (stereo not drawn) [zileuton, reference compound] | – | – | – | – | – | – |
